Measured values of several laboratories.
Each line is one published result; the experiments were not run side by side.
HTR2C: 5-hydroxytryptamine receptor 2C (HTR2C, Homo sapiens, UniProt P28335)
HTR2B: 5-hydroxytryptamine receptor 2B (HTR2B, Homo sapiens, UniProt P41595)
HLA class I histocompatibility antigen, B alpha chain: HLA class I histocompatibility antigen, B alpha chain (Homo sapiens, UniProt P01889)

SMILES	target	test	setting	quantity	value
COc1cc(CCNC(c2ccccc2O)C2CC2)c(OC)cc1C#N (stereo not shown)	HTR2C	calcium signal, agonist	–	EC50	> 10000 nM
COc1cc2c3c(c1OC)-c1c(cccc1OC)CC3N(C)CC2 (racemic)	HTR2B	ligand displacement, radioligand	–	Ki	596 nM
CC(C)CC[C@@H](O)[C@@H](C)[C@H]1CC[C@H]2[C@@H]3CC=C4C[C@@H](O)CC[C@]4(C)[C@H]3CC[C@]12C	Cholesterol side-chain cleavage enzyme, mitochondrial (CYP11A1, Homo sapiens, UniProt P05108)	binding	–	Kd	163 nM
CC(C)C[C@H](NC(=O)[C@@H]1CCCN1C(=O)[C@H](Cc1c[nH]c2ccccc12)NC(=O)[C@H](CC(=O)O)NC(=O)[C@H](Cc1ccc(O)cc1)NC(=O)[C@@H](NC(=O)[C@@H](N)Cc1ccc(O)cc1)C(C)C)C(=O)N[C@H](C(=O)N[C@@H](Cc1ccccc1)C(=O)O)[C@@H](C)O	HLA class I histocompatibility antigen, B alpha chain	cell-free assay	–	IC50	24200 nM
COc1cc2c(cc1OC)CN(CCc1ccc(NC(=O)c3cccc4c(=O)c5cccc(OC)c5[nH]c34)cc1)CC2	HTR2C	cell-free assay	–	Ki	94 nM
CC(C)C[C@H](NC(=O)[C@H](CCC(N)=O)NC(=O)[C@H](CCCNC(=N)N)NC(=O)[C@H](CO)NC(=O)[C@H](Cc1ccc(O)cc1)NC(=O)[C@H](CC(C)C)NC(=O)[C@@H](N)CCCNC(=N)N)C(=O)N[C@@H](Cc1c[nH]cn1)C(=O)N[C@@H](Cc1ccccc1)C(=O)O	HLA class I histocompatibility antigen, B alpha chain	cell-free assay	–	IC50	7670 nM
N#CC(C#N)=Cc1ccc([N+](=O)[O-])c(O)c1	Casein kinase I isoform delta (CSNK1D, Homo sapiens, UniProt P48730)	binding, SPR	–	Kd	> 50000 nM
COc1cc(CCNC2CCCc3cccc(O)c32)c(OC)cc1C#N (stereo not shown)	HTR2C	G protein activation, agonist, BRET	–	EC50	5900 nM
CC[C@H](C)[C@H](NC(=O)[C@@H](NC(=O)[C@H](CCCCN)NC(=O)[C@H](Cc1c[nH]cn1)NC(=O)[C@H](Cc1ccc(O)cc1)NC(=O)[C@H](CCSC)NC(=O)[C@@H](N)CCCNC(=N)N)C(C)C)C(=O)N[C@H](C(=O)N[C@@H](Cc1ccccc1)C(=O)O)[C@@H](C)O	HLA class I histocompatibility antigen, B alpha chain	cell-free assay	–	IC50	1750 nM
COc1cc(C(F)(F)F)c(OC)cc1C1CCCNC1 (stereo not shown)	HTR2C	calcium signal, agonist	–	EC50	71 nM
CC[C@H](C)[C@H](NC(=O)[C@@H](N)CCCNC(=N)N)C(=O)N[C@@H](Cc1ccc(O)cc1)C(=O)NCC(=O)N1CCC[C@H]1C(=O)N1CCC[C@H]1C(=O)N[C@@H](Cc1c[nH]cn1)C(=O)N[C@@H](CCC(N)=O)C(=O)N[C@@H](Cc1ccccc1)C(=O)O	HLA class I histocompatibility antigen, B alpha chain	cell-free assay	–	IC50	2300 nM
O=C1Nc2ccc3ncsc3c2/C1=C/c1cnc[nH]1	Serine/threonine-protein kinase Nek6 (NEK6, Homo sapiens, UniProt Q9HC98)	enzyme activity, inhibitor	–	IC50	27500 nM
CC[C@H](C)[C@H](NC(=O)[C@@H]1CCCN1C(=O)[C@H](CCC(=O)O)NC(=O)[C@H](CC(C)C)NC(=O)[C@@H](N)C(C)C)C(=O)N[C@@H](CC(C)C)C(=O)N[C@@H](Cc1c[nH]cn1)C(=O)N[C@@H](CO)C(=O)N[C@H](C(=O)O)[C@@H](C)OP(=O)(O)O	Serine/threonine-protein kinase PLK1, polo-box (PLK1, Homo sapiens, UniProt P53350)	binding, MST	pH 8	Kd	13.7 nM
Nc1ncnc2c1ncn2[C@@H]1O[C@H](C[C@@H](N)CC[C@H](N)C(=O)O)[C@@H](O)[C@H]1O	mRNA cap guanine-N(7) methyltransferase (RNMT, Homo sapiens, UniProt O43148)	enzyme activity, inhibitor	–	IC50	9020 nM
CC[C@H](C)[C@H](NC(=O)[C@@H]1CCCN1C(=O)[C@H](Cc1c[nH]cn1)NC(=O)[C@H](CCCCN)NC(=O)[C@H](Cc1ccccc1)NC(=O)[C@H](CC(C)C)NC(=O)[C@@H](N)CCCCN)C(=O)N[C@@H](CCC(N)=O)C(=O)N[C@@H](CC(C)C)C(=O)O	HLA class I histocompatibility antigen, B alpha chain	cell-free assay	–	IC50	7480 nM
COc1cc2c(cc1OC)-c1c(OC)c(OC)cc3c1[C@H](C2)N(C)CC3 (racemic)	HTR2B	ligand displacement, radioligand	–	Ki	613 nM
